Test results as given in ChEMBL document CHEMBL1136888, “Design, synthesis, and biological evaluation of novel diarylalkyl amides as TRPV1 antagonists” (Bioorg Med Chem, 2009).

Molecular target: Transient receptor potential cation channel subfamily V member 1 (Rattus norvegicus, UniProt O35433)
Test: Antagonist activity at TRPV1 in Sprague-Dawley rat DRG neuron assessed as reduction of capsaicin-stimulated 45Ca2+ uptake
Type: functional
Method in brief: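 Neonatal Sprague-Dawley rat DRG neurons (all spinal levels) dissociated with collagenase/trypsin and cultured 3 days with C6 glioma-conditioned medium. Washed in HEPES (10 mM, pH 7.4) Ca/Mg-free HBSS. Exposed to 45Ca2+ plus 0.5 µM capsaicin with compound for 10 min at room temperature. Cells washed, SDS-lysed, scintillation counted.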

Chain of Transient receptor potential cation channel subfamily V member 1 (O35433 whole entry): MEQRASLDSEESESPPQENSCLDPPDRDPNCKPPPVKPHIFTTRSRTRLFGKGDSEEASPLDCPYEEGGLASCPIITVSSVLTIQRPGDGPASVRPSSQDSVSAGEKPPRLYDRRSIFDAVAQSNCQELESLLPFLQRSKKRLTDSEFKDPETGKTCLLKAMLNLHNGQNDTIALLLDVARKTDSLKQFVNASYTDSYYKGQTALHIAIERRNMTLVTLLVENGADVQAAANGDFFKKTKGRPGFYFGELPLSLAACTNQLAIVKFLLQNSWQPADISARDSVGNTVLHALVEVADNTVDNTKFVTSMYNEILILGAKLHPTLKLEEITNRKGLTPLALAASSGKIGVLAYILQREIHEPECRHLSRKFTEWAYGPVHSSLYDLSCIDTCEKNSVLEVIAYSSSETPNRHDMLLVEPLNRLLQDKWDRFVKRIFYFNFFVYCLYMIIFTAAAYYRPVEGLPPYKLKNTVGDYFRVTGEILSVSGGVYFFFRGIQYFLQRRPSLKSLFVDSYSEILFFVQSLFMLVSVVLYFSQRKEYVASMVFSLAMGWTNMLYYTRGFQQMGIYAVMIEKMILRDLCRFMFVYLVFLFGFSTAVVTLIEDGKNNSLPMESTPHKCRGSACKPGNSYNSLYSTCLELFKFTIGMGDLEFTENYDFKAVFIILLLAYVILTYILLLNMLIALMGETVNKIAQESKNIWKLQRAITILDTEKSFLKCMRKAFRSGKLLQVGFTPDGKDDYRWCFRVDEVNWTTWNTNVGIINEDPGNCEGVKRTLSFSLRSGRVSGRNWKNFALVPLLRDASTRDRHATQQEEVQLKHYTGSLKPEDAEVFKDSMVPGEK

Row | IC50 [nM] | SMILES
1 | 170 | CC(C)(C)c1ccc(CCC(=O)NCc2ccc(NS(C)(=O)=O)c(F)c2)cc1
2 | > 10000 | CC(C)Oc1ccc(CCC(=O)NCc2ccc(NS(C)(=O)=O)c(F)c2)cc1
3 | 4300 | CC1(C)Cc2cc(/C=C/C(=O)NCc3ccc(NS(C)(=O)=O)c(F)c3)ccc2O1
4 | 210 | CC1(c2ccc(CCC(=O)NCc3cc(F)c(NS(C)(=O)=O)c(C#N)c3)cc2)CC1
5 | > 10000 | CC1(C)Cc2cc(CCC(=O)NCc3ccc(NS(C)(=O)=O)c(F)c3)ccc2O1
6 | 1400 | CC1(C)CCc2cc(/C=C/C(=O)NCc3ccc(NS(C)(=O)=O)c(F)c3)ccc2O1
7 | 280 | CC(C)(C)c1cc2c(c(CCC(=O)NCc3ccc(NS(C)(=O)=O)c(F)c3)c1)OCCC2
8 | 85 | CC(C)(C)c1ccc(CCC(=O)NCc2cc(F)c(NS(C)(=O)=O)c(C#N)c2)cc1
9 | 710 | CC(C)(C)c1ccc(CNC(=O)NCc2ccc(NS(C)(=O)=O)c(F)c2)cc1
10 | > 10000 | CS(=O)(=O)Nc1ccc(CNC(=O)CCc2ccc(Br)cc2)cc1F
11 | 360 | CS(=O)(=O)Nc1ccc(CNC(=O)CCc2ccc(CC3CC3)cc2)cc1F
12 | 4600 | CS(=O)(=O)Nc1ccc(CNC(=O)CCc2ccc(C(F)(F)F)cc2)cc1F
13 | 7200 | CC1(C)CCc2cc(CCC(=O)NCc3ccc(NS(C)(=O)=O)c(F)c3)ccc2O1

The remaining lines, values behind:

Row | SMILES | IC50 [nM]
14 | CS(=O)(=O)Nc1ccc(CNC(=O)CCc2ccccc2)cc1F | > 10000
15 | CC1(c2ccc(/C=C/C(=O)NCc3ccc(NS(C)(=O)=O)c(F)c3)cc2)CC1 | 390
16 | CC(C)(C)c1cc(/C=C/C(=O)NCc2ccc(NS(C)(=O)=O)c(F)c2)c2c(c1)CCO2 | 1500
17 | CC1(C)CCC(C)(C)c2cc(CCC(=O)NCc3ccc(NS(C)(=O)=O)c(F)c3)ccc21 | 180
18 | CS(=O)(=O)Nc1ccc(CNC(=O)CCc2cc(C(F)(F)F)cc(C(F)(F)F)c2)cc1F | 2500
19 | CC(C)(C)c1cc2c(c(CCC(=O)NCc3ccc(NS(C)(=O)=O)c(F)c3)c1)OCC2 | 5000
20 | CC(C)(C)c1cc(CCC(=O)NCc2ccc(NS(C)(=O)=O)c(F)c2)cc(C(C)(C)C)c1 | 200
21 | CC(C)(C)c1ccc(CNC(=O)CCc2ccc(NS(C)(=O)=O)c(F)c2)cc1 | 2800
22 | CS(=O)(=O)Nc1ccc(CNC(=O)/C=C/c2ccc(I)cc2)cc1F | > 10000
23 | CC(C)Cc1ccc(CCC(=O)NCc2ccc(NS(C)(=O)=O)c(F)c2)cc1 | 640
24 | CC(C)(C)c1cc(/C=C/C(=O)NCc2ccc(NS(C)(=O)=O)c(F)c2)c2c(c1)CCCO2 | 920
25 | CC(C)(C)Oc1ccc(CCC(=O)NCc2ccc(NS(C)(=O)=O)c(F)c2)cc1 | > 10000
26 | CC1(C)CCC(C)(C)c2cc(/C=C/C(=O)NCc3ccc(NS(C)(=O)=O)c(F)c3)ccc21 | 340
27 | CC1(C)CCC(C)(C)c2cc(CCC(=O)NCc3cc(F)c(NS(C)(=O)=O)c(C#N)c3)ccc21 | 57
